In ChEMBL document CHEMBL1250424, “Design, synthesis and evaluation of 2-amino-4-m-bromoanilino-6-arylmethyl-7H-pyrrolo[2,3-d]pyrimidines as tyrosine kinase inhibitors and antiangiogenic agents” (Bioorg Med Chem, 2010):

How the values were obtained:
[1] = target: Platelet-derived growth factor receptor beta (Homo sapiens, UniProt P09619); assay: Inhibition of PDGFRbeta expressed in human A431 cells; type: cell-based, A-431
[2] = target: Vascular endothelial growth factor receptor 2 (Homo sapiens, UniProt P35968); assay: Inhibition of VEGFR2 expressed in human A431 cells; type: cell-based, A-431
[3] = Antiangiogenic activity in fertilized chicken egg by CAM assay; type: functional, Gallus gallus
[4] = target: Epidermal growth factor receptor (Homo sapiens, UniProt P00533); assay: Inhibition of EGFR expressed in human A431 cells; type: cell-based, A-431
A-431 = assay: Cytotoxicity against human A431 cells; type: functional, cell-based
Method in brief: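 Growth inhibition of A431 cells, which over-express EGFR, measured in culture. Cisplatin was run in each evaluation as the reference standard. Each assay was performed 2-3 times, with 4-5 replicates per assay.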

Sequence of Epidermal growth factor receptor (P00533 whole entry): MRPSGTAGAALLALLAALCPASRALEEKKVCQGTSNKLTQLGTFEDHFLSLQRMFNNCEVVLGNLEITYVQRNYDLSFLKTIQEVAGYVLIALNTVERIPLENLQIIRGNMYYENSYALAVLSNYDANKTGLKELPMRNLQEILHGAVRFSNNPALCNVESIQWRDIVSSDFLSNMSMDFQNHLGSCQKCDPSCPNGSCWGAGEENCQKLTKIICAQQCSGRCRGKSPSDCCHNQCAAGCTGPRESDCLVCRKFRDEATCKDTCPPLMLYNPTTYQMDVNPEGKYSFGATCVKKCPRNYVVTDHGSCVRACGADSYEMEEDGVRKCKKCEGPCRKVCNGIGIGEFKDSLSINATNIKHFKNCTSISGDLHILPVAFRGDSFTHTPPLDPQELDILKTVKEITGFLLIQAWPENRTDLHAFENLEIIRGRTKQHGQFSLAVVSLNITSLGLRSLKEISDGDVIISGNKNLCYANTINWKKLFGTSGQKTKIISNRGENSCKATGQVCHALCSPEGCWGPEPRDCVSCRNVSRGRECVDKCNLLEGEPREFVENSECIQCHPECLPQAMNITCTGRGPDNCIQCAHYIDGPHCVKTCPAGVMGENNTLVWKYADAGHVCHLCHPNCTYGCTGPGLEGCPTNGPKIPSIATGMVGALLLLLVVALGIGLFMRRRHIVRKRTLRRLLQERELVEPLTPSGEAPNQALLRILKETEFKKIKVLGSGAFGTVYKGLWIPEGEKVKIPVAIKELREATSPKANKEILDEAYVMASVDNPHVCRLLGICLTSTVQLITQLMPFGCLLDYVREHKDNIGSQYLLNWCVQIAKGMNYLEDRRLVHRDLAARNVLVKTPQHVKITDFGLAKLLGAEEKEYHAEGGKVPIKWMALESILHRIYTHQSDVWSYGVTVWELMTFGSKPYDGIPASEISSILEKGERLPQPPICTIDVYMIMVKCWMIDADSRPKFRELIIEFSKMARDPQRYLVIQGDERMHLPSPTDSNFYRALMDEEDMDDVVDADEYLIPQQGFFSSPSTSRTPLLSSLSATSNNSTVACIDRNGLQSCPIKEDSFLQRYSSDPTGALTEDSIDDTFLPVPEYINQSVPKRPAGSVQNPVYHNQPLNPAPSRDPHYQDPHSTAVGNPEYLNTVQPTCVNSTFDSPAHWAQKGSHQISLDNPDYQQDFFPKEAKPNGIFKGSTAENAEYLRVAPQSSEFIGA
Sequence of Vascular endothelial growth factor receptor 2 (P35968 whole entry): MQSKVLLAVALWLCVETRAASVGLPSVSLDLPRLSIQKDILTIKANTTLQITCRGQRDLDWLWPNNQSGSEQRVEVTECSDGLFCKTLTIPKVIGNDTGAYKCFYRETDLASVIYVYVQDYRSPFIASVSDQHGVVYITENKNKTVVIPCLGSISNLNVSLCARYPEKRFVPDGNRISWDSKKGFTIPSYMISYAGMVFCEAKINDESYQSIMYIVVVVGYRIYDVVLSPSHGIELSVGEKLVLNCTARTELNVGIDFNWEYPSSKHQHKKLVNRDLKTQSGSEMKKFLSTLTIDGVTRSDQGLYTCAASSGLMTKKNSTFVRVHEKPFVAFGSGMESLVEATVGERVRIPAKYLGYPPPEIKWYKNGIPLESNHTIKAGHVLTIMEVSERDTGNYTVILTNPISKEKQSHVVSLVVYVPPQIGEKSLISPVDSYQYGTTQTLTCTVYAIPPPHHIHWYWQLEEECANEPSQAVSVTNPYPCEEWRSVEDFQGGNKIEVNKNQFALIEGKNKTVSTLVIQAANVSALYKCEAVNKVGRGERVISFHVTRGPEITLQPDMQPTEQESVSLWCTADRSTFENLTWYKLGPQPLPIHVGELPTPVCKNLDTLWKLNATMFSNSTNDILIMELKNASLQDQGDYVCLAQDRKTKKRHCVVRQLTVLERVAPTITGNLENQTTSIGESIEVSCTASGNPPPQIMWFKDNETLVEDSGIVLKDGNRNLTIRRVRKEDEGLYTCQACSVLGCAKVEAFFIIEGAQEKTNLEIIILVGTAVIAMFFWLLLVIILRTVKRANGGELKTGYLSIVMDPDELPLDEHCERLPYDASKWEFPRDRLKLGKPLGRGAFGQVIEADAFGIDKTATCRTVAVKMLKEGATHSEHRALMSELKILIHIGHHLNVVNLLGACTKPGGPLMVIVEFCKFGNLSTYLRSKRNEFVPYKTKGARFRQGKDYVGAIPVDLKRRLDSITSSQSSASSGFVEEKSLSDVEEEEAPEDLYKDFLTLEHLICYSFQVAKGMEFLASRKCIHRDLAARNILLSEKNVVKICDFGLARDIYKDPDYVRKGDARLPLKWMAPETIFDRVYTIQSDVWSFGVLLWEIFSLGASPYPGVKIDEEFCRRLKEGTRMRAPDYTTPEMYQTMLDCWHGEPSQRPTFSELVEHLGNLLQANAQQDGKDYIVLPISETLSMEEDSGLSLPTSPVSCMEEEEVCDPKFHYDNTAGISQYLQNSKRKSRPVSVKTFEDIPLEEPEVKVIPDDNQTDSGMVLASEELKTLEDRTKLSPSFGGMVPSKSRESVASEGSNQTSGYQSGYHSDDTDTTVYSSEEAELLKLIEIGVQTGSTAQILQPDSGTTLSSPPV
Sequence of Platelet-derived growth factor receptor beta (P09619 whole entry): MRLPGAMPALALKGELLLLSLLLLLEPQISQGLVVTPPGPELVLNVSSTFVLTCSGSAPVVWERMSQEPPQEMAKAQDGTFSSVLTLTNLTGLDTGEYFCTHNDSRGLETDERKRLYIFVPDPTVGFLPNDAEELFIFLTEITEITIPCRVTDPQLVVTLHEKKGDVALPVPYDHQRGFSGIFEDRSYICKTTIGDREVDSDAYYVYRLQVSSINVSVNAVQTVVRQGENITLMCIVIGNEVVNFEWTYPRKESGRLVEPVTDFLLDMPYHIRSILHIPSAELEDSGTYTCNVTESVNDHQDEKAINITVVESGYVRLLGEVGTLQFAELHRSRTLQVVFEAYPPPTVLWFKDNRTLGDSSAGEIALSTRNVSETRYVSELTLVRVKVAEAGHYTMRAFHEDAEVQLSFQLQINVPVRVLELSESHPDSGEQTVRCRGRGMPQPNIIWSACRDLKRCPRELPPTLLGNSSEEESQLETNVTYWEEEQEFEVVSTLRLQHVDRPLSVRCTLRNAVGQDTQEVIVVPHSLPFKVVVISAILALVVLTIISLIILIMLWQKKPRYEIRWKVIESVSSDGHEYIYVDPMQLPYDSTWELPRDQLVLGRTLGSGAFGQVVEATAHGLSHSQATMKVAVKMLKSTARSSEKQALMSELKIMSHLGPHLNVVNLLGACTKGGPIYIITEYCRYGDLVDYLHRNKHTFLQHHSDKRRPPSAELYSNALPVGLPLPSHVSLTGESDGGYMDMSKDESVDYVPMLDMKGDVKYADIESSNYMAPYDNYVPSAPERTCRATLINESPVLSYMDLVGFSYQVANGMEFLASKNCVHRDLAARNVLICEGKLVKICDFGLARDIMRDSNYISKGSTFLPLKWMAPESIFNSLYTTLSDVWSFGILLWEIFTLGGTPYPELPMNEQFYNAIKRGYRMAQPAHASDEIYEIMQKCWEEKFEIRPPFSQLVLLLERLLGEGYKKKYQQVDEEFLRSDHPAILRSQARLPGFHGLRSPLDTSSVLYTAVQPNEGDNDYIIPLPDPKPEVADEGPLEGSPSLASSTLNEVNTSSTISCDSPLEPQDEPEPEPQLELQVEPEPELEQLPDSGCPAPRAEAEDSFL

Row | IC50 [1] | IC50 [2] | IC50 [3] | IC50 [4] | SMILES | IC50 (A-431)
1 | 1.3 µM | > 200 µM | 0.83 µM | 144 µM | COc1ccc(OC)c(Cc2cc3c(N(C)c4cccc(Br)c4)nc(N)nc3[nH]2)c1 | 197 µM
2 | 348 µM | > 200 µM | 3.3 µM | > 200 µM | COc1ccc(OC)c(Cc2cc3c(Nc4cccc(Br)c4)nc(N)nc3n2C)c1 | 35.6 µM
3 | > 500 µM | 89.2 µM | 1.56 µM | 53.1 µM | CN(c1cccc(Br)c1)c1nc(N)nc2[nH]c(Cc3ccccc3)cc12 | 45.7 µM
4 | > 500 µM | > 200 µM | 2.05 µM | 0.5 µM | COc1ccc(OC)c(Cc2cc3c(N(C)c4cccc(Br)c4)nc(N)nc3n2C)c1 | 94.1 µM
5 | 2.8 µM | > 200 µM | 6.22 µM | > 200 µM | Cn1c(Cc2ccccc2)cc2c(Nc3cccc(Br)c3)nc(N)nc21 | 27.9 µM
6 | > 500 µM | > 200 µM | 1.6 µM | 1.2 µM | Cc1ccccc1Cc1cc2c(N(C)c3cccc(Br)c3)nc(N)nc2n1C | 226 µM
7 | > 500 µM | 116 µM | 3 µM | 12.8 µM | Cc1ccccc1Cc1cc2c(Nc3cccc(Br)c3)nc(N)nc2n1C | 204 µM
8 | 34.8 µM | > 200 µM | 0.93 µM | 31.2 µM | Cc1ccccc1Cc1cc2c(N(C)c3cccc(Br)c3)nc(N)nc2[nH]1 | > 500 µM
9 | 71.7 µM | > 200 µM | 2.6 µM | 254 µM | CN(c1cccc(Br)c1)c1nc(N)nc2c1cc(Cc1ccccc1)n2C | 50.9 µM

Row | SMILES | IC50 [1] | IC50 [2] | IC50 [3] | IC50 [4] | IC50 (A-431)
10 | Cc1ccccc1Cc1cc2c(Nc3cccc(Br)c3)nc(N)nc2[nH]1 | – | 0.25 µM | – | – | –
11 | COc1ccc(OC)c(Cc2cc3c(Nc4cccc(Br)c4)nc(N)nc3[nH]2)c1 | – | 0.62 µM | 1.32 µM | – | –
